Experimental data reported in ChEMBL document CHEMBL2401705, “Discovery of triazines as potent, selective and orally active PDE4 inhibitors” (Bioorg Med Chem Lett, 2013).
Values after ≈ are worked out from the molar mass of the structure shown. One block for each molecule: values may come before it.

Tests used:
[1] = biological target: 3',5'-cyclic-AMP phosphodiesterase 4A (Homo sapiens, UniProt P27815); test: Inhibition of human full length PDE4A4 expressed in baculovirus infected sf21 cells
[2] = Aqueous solubility of the compound at pH 7.4; conditions: buffer
[3] = Intrinsic clearance in rat liver microsomes; format: ADME, Microsome; conditions: read-out: CLH
[4] = biological target: High affinity 3',5'-cyclic-AMP phosphodiesterase 7A (Homo sapiens, UniProt Q13946); test: Inhibition of human full length PDE7A1 expressed in baculovirus infected sf21 cells
Sequence of High affinity 3',5'-cyclic-AMP phosphodiesterase 7A (Q13946 whole entry): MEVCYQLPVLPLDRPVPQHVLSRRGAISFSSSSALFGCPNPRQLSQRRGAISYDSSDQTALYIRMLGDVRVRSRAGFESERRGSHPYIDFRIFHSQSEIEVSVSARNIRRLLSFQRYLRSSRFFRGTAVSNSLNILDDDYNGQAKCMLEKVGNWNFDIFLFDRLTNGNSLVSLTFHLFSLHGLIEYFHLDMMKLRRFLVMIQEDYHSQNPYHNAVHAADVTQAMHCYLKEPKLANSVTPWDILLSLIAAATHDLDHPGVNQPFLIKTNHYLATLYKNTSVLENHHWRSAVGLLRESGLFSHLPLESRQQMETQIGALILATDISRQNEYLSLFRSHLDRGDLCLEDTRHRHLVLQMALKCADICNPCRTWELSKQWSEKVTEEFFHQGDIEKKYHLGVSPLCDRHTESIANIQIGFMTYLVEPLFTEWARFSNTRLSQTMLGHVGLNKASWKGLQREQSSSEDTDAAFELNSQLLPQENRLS

serum albumin = serum albumin (Homo sapiens, UniProt P02768); test: Binding affinity to human serum albumin; format: ADME; conditions: read-out: PB (converted)
Sequence of serum albumin (P02768 whole entry): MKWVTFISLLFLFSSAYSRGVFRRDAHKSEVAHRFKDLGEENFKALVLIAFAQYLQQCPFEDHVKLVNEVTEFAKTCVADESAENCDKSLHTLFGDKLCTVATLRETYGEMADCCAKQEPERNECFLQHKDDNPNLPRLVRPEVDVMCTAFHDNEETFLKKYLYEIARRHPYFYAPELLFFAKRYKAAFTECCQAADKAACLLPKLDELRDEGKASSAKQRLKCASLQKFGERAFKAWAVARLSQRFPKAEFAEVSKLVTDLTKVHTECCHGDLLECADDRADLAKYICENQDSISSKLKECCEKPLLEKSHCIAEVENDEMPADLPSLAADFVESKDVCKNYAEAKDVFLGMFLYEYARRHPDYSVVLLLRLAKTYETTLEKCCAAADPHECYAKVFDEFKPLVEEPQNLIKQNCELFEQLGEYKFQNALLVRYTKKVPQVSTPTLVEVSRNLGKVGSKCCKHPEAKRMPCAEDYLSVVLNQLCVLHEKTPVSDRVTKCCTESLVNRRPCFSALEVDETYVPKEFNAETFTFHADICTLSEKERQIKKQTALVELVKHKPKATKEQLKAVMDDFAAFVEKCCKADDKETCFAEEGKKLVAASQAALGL

Mustela putorius furo [5] = test: Inhibition of LPS-induced neutrophilia in ferret COPD model BAL-fluid at 10 mg/kg, po; format: functional
Mustela putorius furo [6] = test: Toxicity in po dosed ferret assessed as first emetic dose by measuring occurrence of vomiting episode after 6 hrs; format: organism-based; conditions: in vivo
Summary of the method: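 Ferrets were given oral doses and watched for 6 h after administration for a vomiting episode; the first emetic dose was reported in mg/kg.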

[7] = Inhibition of cytochrome P450 (unknown origin); format: ADME; conditions: human
[8] = biological target: Voltage-gated inwardly rectifying potassium channel KCNH2 (Homo sapiens, UniProt Q12809); test: Inhibition of human ERG
Summary of the method: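 hERG was tested in a binding-format assay as percent inhibition at a single test concentration of 10 µM.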

[9] = biological target: cGMP-specific 3',5'-cyclic phosphodiesterase (Homo sapiens, UniProt O76074); test: Inhibition of human recombinant PDE5A
Blood = test: Inhibition of TNFalpha production in human whole blood; format: functional, tissue-based
[10] = Inhibition of CYP3A4B (unknown origin); format: ADME, Homo sapiens
PBMC = test: Inhibition of TNFalpha production in human PBMC; format: functional, cell-based
[11] = Inhibition of CYP3A4D (unknown origin); format: ADME, Homo sapiens
[12] = biological target: Dual specificity calcium/calmodulin-dependent 3',5'-cyclic nucleotide phosphodiesterase 1B (Homo sapiens, UniProt Q01064); test: Inhibition of human recombinant PDE1B
Sequence of Dual specificity calcium/calmodulin-dependent 3',5'-cyclic nucleotide phosphodiesterase 1B (Q01064 whole entry): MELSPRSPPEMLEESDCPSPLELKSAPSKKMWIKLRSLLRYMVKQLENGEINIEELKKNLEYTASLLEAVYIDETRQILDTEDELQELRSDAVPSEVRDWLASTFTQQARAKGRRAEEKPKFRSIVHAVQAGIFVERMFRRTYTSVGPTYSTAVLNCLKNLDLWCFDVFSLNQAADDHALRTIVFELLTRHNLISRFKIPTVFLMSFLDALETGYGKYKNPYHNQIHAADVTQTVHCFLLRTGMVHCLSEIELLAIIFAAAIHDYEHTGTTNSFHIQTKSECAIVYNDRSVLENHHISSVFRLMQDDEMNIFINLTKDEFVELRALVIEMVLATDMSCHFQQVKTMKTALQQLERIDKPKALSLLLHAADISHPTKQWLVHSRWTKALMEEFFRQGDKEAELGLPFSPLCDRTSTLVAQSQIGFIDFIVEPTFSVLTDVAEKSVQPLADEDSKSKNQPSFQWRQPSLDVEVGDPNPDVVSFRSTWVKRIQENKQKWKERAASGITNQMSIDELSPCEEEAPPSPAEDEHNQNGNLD

[13] = Inhibition of bovine retina PDE6; design: species or system Bos taurus
[14] = biological target: High affinity cAMP-specific and IBMX-insensitive 3',5'-cyclic phosphodiesterase 8A (Homo sapiens, UniProt O60658); test: Inhibition of human recombinant PDE8A
[15] = biological target: 3',5'-cyclic-AMP phosphodiesterase 4B (Homo sapiens, UniProt Q07343); test: Inhibition of full length PDE4B1 (unknown origin)
[16] = biological target: Dual 3',5'-cyclic-AMP and -GMP phosphodiesterase 11A (Homo sapiens, UniProt Q9HCR9); test: Inhibition of human recombinant PDE11A
[17] = Oral bioavailability in rat; format: ADME, organism-based; conditions: in vivo
[18] = biological target: 3',5'-cyclic-AMP phosphodiesterase 4D (Rattus norvegicus, UniProt P14270); test: Inhibition of rat PDE4D3
[19] = biological target: cAMP and cAMP-inhibited cGMP 3',5'-cyclic phosphodiesterase 10A (Homo sapiens, UniProt Q9Y233); test: Inhibition of human recombinant PDE10A
[20] = Half life in rat at 3 mg/kg, iv; format: ADME, organism-based; design: dose 3 mg/kg, route intravenous; conditions: in vivo
[21] = Cmax in rat at 3 mg/kg, po; format: ADME, organism-based; design: dose 3 mg/kg, route oral; conditions: in vivo
Cytochrome P450 2D6 = Cytochrome P450 2D6 (Homo sapiens, UniProt P10635); test: Inhibition of CYP2D6 (unknown origin); format: ADME
Sequence of Cytochrome P450 2D6 (P10635 whole entry): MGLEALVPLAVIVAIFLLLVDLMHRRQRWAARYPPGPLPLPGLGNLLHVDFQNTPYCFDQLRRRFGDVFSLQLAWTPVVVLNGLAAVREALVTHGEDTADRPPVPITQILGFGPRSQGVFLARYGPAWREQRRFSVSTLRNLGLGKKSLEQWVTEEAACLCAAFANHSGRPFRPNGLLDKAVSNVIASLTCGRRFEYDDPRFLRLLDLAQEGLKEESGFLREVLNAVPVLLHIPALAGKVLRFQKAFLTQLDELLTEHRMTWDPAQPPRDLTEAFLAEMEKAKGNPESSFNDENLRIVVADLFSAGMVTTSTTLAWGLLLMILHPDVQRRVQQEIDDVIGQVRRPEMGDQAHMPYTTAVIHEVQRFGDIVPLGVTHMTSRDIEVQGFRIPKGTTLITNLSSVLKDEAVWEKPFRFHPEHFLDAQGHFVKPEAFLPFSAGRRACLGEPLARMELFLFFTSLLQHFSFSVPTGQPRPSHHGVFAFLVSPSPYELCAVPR

Rattus norvegicus = test: Inhibition of LPS-induced neutrophil accumulation in rat lung at 0.1 mg/kg, po; format: functional
[22] = biological target: cGMP-dependent 3',5'-cyclic phosphodiesterase (Homo sapiens, UniProt O00408); test: Inhibition of human recombinant PDE2A
Mustela putorius furo [23] = test: Inhibition of LPS-induced neutrophilia in ferret COPD model BAL-fluid at 0.01 mg/kg, po; format: functional
Summary of the method: (§1)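 Ferrets challenged by LPS inhalation, with compound given orally. Read-out is the change in neutrophil count in bronchoalveolar lavage fluid, expressed as percentage inhibition.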

Mustela putorius furo [24] = test: Inhibition of LPS-induced neutrophilia in ferret COPD model BAL-fluid at 0.1 mg/kg, po; format: functional; summary of the method: as §1
Cytochrome P450 2C19 = Cytochrome P450 2C19 (Homo sapiens, UniProt P33261); test: Inhibition of CYP2C19 (unknown origin); format: ADME
[25] = Volume of distribution in rat at 3 mg/kg; format: ADME, organism-based; design: dose 3 mg/kg; conditions: in vivo
Cytochrome P450 1A2 = Cytochrome P450 1A2 (Homo sapiens, UniProt P05177); test: Inhibition of CYP1A2 (unknown origin); format: ADME
[26] = Intrinsic clearance in dog liver microsomes; format: ADME, Canis lupus familiaris, Microsome; conditions: read-out: CLH
Cytochrome P450 2C9 = Cytochrome P450 2C9 (Homo sapiens, UniProt P11712); test: Inhibition of CYP2C9 (unknown origin); format: ADME
Sequence of Cytochrome P450 2C9 (P11712 whole entry): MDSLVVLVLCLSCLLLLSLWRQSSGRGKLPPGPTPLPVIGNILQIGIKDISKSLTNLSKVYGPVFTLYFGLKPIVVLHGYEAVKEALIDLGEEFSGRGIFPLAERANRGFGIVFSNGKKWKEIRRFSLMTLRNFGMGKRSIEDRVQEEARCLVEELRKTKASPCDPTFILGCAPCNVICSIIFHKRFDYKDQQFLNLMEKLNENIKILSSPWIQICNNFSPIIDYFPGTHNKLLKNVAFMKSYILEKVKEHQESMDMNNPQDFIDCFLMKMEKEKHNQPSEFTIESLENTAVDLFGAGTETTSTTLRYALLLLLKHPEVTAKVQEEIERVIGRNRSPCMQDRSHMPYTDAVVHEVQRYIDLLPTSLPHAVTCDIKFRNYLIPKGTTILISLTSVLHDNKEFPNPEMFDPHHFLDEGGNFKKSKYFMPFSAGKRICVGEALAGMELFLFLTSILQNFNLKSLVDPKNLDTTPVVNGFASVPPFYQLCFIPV

Cytochrome P450 1A1 = Cytochrome P450 1A1 (Homo sapiens, UniProt P04798); test: Inhibition of CYP1A1 (unknown origin); format: ADME
hERG (KCNH2) = hERG (KCNH2) (Homo sapiens, UniProt Q12809); test: Inhibition of human ERG at 10 uM
Summary of the method: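 hERG measured in a binding assay, reported as percent inhibition at 10 µM.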

[27] = biological target: cGMP-inhibited 3',5'-cyclic phosphodiesterase 3A (Homo sapiens, UniProt Q14432); test: Inhibition of human recombinant PDE3A
[28] = Intrinsic clearance in human liver microsomes; format: ADME, Microsome; conditions: read-out: CLH
[29] = Inhibition of CYP3A4Q (unknown origin); format: ADME, Homo sapiens
[30] = biological target: High affinity cGMP-specific 3',5'-cyclic phosphodiesterase 9A (Homo sapiens, UniProt O76083); test: Inhibition of human recombinant PDE9A
Sequence of High affinity cGMP-specific 3',5'-cyclic phosphodiesterase 9A (O76083 whole entry): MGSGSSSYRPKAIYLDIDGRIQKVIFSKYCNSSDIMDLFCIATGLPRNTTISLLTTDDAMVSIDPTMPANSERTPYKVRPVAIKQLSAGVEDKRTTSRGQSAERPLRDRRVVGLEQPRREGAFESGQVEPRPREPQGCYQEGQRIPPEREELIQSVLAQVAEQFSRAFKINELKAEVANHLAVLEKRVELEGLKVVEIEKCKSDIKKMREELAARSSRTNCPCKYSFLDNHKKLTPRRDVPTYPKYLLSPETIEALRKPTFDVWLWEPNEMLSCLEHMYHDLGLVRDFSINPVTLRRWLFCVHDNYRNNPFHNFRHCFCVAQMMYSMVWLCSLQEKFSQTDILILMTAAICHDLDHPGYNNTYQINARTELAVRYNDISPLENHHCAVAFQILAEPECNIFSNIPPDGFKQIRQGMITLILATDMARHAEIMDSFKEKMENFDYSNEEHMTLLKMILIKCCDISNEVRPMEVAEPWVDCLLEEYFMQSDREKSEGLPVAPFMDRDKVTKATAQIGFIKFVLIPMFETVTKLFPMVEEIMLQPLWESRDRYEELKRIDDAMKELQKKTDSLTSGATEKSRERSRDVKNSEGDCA

[31] = Clearance in rat at 3 mg/kg, iv; format: ADME, organism-based; design: dose 3 mg/kg, route intravenous; conditions: in vivo
Cytochrome P450 2A6 = Cytochrome P450 2A6 (Homo sapiens, UniProt P11509); test: Inhibition of CYP2A6 (unknown origin); format: ADME
Sequence of Cytochrome P450 2A6 (P11509 whole entry): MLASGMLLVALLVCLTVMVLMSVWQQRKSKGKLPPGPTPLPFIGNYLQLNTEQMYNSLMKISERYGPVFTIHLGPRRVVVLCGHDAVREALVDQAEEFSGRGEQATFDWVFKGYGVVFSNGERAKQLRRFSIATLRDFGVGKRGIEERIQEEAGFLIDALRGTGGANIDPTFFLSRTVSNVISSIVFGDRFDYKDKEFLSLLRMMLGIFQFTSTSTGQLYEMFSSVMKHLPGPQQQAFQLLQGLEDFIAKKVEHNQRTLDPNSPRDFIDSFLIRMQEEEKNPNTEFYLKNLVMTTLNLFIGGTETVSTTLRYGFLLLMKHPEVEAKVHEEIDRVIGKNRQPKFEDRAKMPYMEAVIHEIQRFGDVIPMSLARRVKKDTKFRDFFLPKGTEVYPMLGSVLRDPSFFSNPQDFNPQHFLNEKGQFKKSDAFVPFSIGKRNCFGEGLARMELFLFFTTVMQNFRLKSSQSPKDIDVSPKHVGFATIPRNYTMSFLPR

Sequence of 3',5'-cyclic-AMP phosphodiesterase 4A (P27815 whole entry): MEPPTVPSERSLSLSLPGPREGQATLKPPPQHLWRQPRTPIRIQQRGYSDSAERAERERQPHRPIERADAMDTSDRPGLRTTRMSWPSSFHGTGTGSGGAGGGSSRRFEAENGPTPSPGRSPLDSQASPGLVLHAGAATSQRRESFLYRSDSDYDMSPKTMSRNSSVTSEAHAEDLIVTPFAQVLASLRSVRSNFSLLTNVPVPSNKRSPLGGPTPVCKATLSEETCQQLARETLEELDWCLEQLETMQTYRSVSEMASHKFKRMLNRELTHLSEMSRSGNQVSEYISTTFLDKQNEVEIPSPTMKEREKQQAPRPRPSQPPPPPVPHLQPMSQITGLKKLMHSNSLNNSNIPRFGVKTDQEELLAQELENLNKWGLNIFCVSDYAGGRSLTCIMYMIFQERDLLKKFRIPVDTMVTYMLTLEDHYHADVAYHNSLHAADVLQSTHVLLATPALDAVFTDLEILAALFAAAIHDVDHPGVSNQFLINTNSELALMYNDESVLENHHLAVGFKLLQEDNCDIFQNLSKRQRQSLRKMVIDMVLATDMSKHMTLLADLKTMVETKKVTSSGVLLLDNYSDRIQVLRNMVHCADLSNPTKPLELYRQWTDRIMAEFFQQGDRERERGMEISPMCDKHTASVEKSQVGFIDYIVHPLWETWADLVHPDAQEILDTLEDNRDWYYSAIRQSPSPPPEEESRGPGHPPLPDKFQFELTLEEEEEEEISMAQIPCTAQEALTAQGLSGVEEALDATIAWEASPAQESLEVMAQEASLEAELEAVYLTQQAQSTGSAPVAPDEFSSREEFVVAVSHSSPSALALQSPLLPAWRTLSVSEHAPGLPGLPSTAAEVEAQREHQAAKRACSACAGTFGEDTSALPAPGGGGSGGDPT

Compound: CNc1nc(NC2(C#N)CCCCC2)nc(SC)n1
IC50 [1]: 4.4 nM
CLint scaled [3]: 579 mL/min/kg
IC50 [4]: 46 nM

Compound: CNc1nc(NC2(C#N)CCCCC2)nc(C2CC2)n1
IC50 [1]: 19 nM
CLint scaled [3]: 276 mL/min/kg
IC50 [4]: 539 nM

Compound: CNc1nc(NC2(C#N)CCCCC2C)nc(-n2cncn2)n1 (mixture of isomers)
IC50 [1]: 0.15 nM
solubility [2]: 25 µg/mL
CLint scaled [3]: 86 mL/min/kg

Compound: COc1ccc([C@]2(C#N)CC[C@@H](C(=O)O)CC2)cc1OC1CCCC1 [CILOMILAST]
fraction unbound (serum albumin): 0.09
inhibition in vivo at 10 mg/kg (Mustela putorius furo [5]): 35%
Activity (Mustela putorius furo [6]): 1 mg/kg
solubility [2]: 17 µg/mL (≈ 49.5 µM)

Compound: CNc1nc(NC)nc(NC2(C#N)CCCCC2)n1
IC50 [1]: 153 nM
CLint scaled [3]: 210 mL/min/kg
IC50 [4]: > 1000 nM

Compound: CNc1nc(Nc2ccccc2)nc(NC2(C#N)CCCCC2)n1
IC50 [1]: 56 nM
IC50 [4]: > 5000 nM

Compound: N#CC1(Nc2nc(N)nc(Cl)n2)CCCCC1
IC50 [1]: 1040 nM

Compound: CNc1nc(NC2(C#N)CCCCC2)nc(-n2ccnc2)n1
inhibition (INH) [7]: Not Active
IC50 [1]: 6.6 nM
CLint scaled [3]: 52 mL/min/kg
inhibition (INH) [8]: Not Active
IC50 [4]: 1050 nM

Compound: CNc1nc(NC2(C#N)CCCCC2)nc(N2CCCC2)n1
IC50 [1]: 38 nM
CLint scaled [3]: > 276 mL/min/kg
IC50 [4]: > 5000 nM

Compound: CNc1nc(NC2(C#N)CCCCC2)nc(-n2cnc3ccccc32)n1
IC50 [1]: 12 nM
IC50 [4]: > 1000 nM

Compound: CNc1nc(NC2(C#N)CCCCC2)nc(N(C)C)n1
IC50 [1]: 18 nM
CLint scaled [3]: 276 mL/min/kg
IC50 [4]: > 5000 nM

Compound: CNc1nc(C#N)nc(NC2(C#N)CCCCC2)n1
IC50 [1]: 38 nM
CLint scaled [3]: 122 mL/min/kg
IC50 [4]: > 1000 nM

Compound: CCC(C#N)(CC)Nc1nc(NC)nc(-n2cncn2)n1
IC50 [9]: > 1000 nM
IC50 (Blood): 55 nM
fraction unbound (serum albumin): 0.49
IC50 [10]: > 10000 nM
IC50 (PBMC): 22 nM
IC50 [11]: > 10000 nM
IC50 [12]: > 1000 nM
Activity (Mustela putorius furo [6]): 3 mg/kg
IC50 [13]: > 1000 nM
IC50 [14]: > 1000 nM
IC50 [15]: 0.87 nM
IC50 [16]: > 1000 nM
bioavailability [17]: 41%
IC50 [18]: 1.18 nM
IC50 [19]: > 1000 nM
IC50 [1]: 0.81 nM
solubility [2]: 165 µg/mL (≈ 574 µM)
half-life [20]: 1.7 h
Cmax [21]: 669 ng/mL
IC50 (Cytochrome P450 2D6): > 10000 nM
CLint scaled [3]: 26 mL/min/kg
inhibition in vivo at 0.1 mg/kg (Rattus norvegicus): 41%
IC50 [22]: > 1000 nM
inhibition in vivo at 0.01 mg/kg (Mustela putorius furo [23]): 33%
inhibition in vivo at 0.1 mg/kg (Mustela putorius furo [24]): 66%
IC50 (Cytochrome P450 2C19): > 10000 nM
Vd [25]: 0.5 L/kg
IC50 (Cytochrome P450 1A2): > 10000 nM
CLint scaled [26]: < 1 mL/min/kg
IC50 (Cytochrome P450 2C9): > 10000 nM
IC50 (Cytochrome P450 1A1): > 10000 nM
inhibition at 10 µM (hERG (KCNH2)): 6%
IC50 [27]: > 1000 nM
CLint scaled [28]: < 1 mL/min/kg
IC50 [29]: > 10000 nM
IC50 [30]: > 1000 nM
clearance [31]: 3.3 mL/min/kg
IC50 (Cytochrome P450 2A6): > 10000 nM

The remaining lines, values ahead:

IC50 [1]: 44 nM
Compound: CNc1nc(Cl)nc(NC2(C#N)CCCCCC2)n1

IC50 [1]: 104 nM
Compound: CNc1nc(Cl)nc(NC2CCCCC2)n1

IC50 [1]: 156 nM
Compound: CCC(C)(CC)Nc1nc(Cl)nc(NC)n1

IC50 [1]: 160 nM
Compound: CNc1nc(Cl)nc(NC(C)(C)C#N)n1

IC50 [1]: 60 nM
Compound: CCCC(C#N)(CCC)Nc1nc(Cl)nc(NC)n1

IC50 [1]: 54 nM
Compound: CNc1nc(Cl)nc(NC2(C#N)CCCC2)n1

IC50 [1]: 1.4 nM
solubility [2]: 165 µg/mL (≈ 578 µM)
CLint scaled [3]: 43 mL/min/kg
Compound: CNc1nc(NC2(C#N)CCCC2)nc(-n2cncn2)n1

IC50 [1]: > 1000 nM
Compound: CNc1nc(N)nc(NC2(C#N)CCCCC2)n1

IC50 [1]: 0.89 nM
solubility [2]: 22 µg/mL (≈ 70.7 µM)
CLint scaled [3]: 3.7 mL/min/kg
Compound: CNc1nc(NC(C#N)(C2CC2)C2CC2)nc(-n2cncn2)n1

IC50 [1]: 1.6 nM
CLint scaled [3]: 37 mL/min/kg
Compound: CNc1nc(NC2(C#N)CCC(C)CC2)nc(-n2cncn2)n1 (mixture of isomers)

IC50 [1]: 87 nM
Compound: CCC(C#N)(CC)Nc1nc(Cl)nc(NC)n1
